High-throughput results from PubChem.
aSyn 5UTR inh: MLPCN primary screen, SNCA 5' untranslated region | alpha-synuclein 5'UTR reporter, inhibitor activity | AID 1813, 2009 | inhibition, % (tested at 7.5 µM) | actives 0.82% (n = 300,000); in the data active = inhibition above about 60%; inconclusive = no clear call, values can overlap the other calls;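 also: H4 neuroglioblastoma cells stably carrying SNCA 5'UTR luciferase fusion; 0% = DMSO wells and 100% = positive control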
VIM-2 inhibitor: VIM-2 metallo-beta-lactamase inhibitors, primary screen, biochemical, epi-absorbance readout, Pseudomonas aeruginosa enzyme; purified VIM-2, nitrocefin hydrolysis, epi-absorbance fluorescence; actives 0.89% (n = 290,000); inhibition, % at 5.6 µM;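 active = inhibition above the mean of all tested compounds plus 3 SD, cutoff set per screening run, cut at about 7.5% in these data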;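 also: red hydrolysis product quenches plate fluorescence so inhibitors raise well fluorescence; 0% = enzyme with DMSO and 100% = DMSO without enzyme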
Mdm2 MdmX PPI: inhibitors of human Mdm2-MdmX association, primary screen, cell-based, luminescence, split luciferase, SaOS-2, uHTS; Protein Mdm4 (Homo sapiens) + E3 ubiquitin-protein ligase Mdm2 (Homo sapiens), …; SaOS-2 split-luciferase Mdm2/MdmX complementation; inhibition, % at 8 µM; actives 3% (n = 330,000); AID 485346, 2010;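 active = inhibition of at least 50% at 8 µM in the primary screen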
Target sequence (O15151 whole entry, looked up): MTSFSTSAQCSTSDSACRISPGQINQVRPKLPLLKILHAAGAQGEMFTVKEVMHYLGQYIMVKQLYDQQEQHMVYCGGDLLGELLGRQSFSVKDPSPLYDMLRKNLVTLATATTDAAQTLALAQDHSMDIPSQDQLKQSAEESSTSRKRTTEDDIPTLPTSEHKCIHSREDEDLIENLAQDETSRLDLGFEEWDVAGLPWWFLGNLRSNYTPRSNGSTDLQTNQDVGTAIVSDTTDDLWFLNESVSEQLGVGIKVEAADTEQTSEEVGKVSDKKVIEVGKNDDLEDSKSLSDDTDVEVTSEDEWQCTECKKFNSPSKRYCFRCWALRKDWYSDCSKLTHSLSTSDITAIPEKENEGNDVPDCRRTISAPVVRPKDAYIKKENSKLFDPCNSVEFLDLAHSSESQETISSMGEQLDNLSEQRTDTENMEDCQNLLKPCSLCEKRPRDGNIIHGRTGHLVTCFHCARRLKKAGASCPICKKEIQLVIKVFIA
Target sequence (Q00987 whole entry, looked up): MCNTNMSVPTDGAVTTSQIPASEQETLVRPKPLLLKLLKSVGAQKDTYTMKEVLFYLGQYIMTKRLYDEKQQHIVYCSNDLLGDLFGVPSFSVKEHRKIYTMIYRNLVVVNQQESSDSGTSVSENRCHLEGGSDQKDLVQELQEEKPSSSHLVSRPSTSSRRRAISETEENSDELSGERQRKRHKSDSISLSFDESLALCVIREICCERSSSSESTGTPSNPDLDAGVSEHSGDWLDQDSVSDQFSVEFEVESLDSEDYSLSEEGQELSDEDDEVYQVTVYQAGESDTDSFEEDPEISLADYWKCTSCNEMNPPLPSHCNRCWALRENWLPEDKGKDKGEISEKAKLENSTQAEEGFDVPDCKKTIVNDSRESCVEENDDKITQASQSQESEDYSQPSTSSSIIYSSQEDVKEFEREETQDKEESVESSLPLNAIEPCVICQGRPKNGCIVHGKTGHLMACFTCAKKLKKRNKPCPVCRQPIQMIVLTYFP
IMP-1 inhibitor: IMP-1 metallo-beta-lactamase inhibitors, primary screen, biochemical, epi-absorbance readout, Pseudomonas aeruginosa enzyme | actives 0.45% (n = 290,000) | metallo-beta-lactamase IMP-1 (Pseudomonas aeruginosa) | purified IMP-1, nitrocefin hydrolysis, epi-absorbance fluorescence | inhibition, % at 5.6 µM;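 active = inhibition above the mean plus 3 SD of all compounds in the same screening run, cut at about 4.5% in these data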;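 also: 0% = IMP-1 with DMSO and 100% = DMSO wells lacking enzyme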
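Assay system: purified IMP-1; Quantity: IMP-1 0.2 nM before substrate addition; Medium: HEPES buffer pH 7.1 with ZnSO4 and Brij 35; Incubation: 15 min enzyme–compound preincubation, then 25 min nitrocefin reaction, 25 °C; Signal: fluorescence quenching readout, ex 480/em 530 nm; Controls: DMSO with and without IMP-1; Repeats: singlicate testing.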
Jurkat NFkB inh: inhibitors of induced NF-kB luciferase reporter, primary screen, TCR NF-kB activation inhibitor project, cell-based, luminescence, uHTS; Jurkat, PMA/ionomycin-induced NF-kB luciferase reporter; inhibition, % at 4 µM; actives 0.53% (n = 330,000); AID 435003, 2010; in the data active = inhibition above about 50%
697 NFkB inh: inhibitors of PMA/ionomycin-induced NF-kB reporter, 697 cells, primary screen, B-cell NF-kB inhibitor project, cell-based, luminescence, uHTS | actives 0.33% (n = 330,000) | 697 B-cell NF-kB luciferase reporter, 16 h | inhibition, % at 4 µM; in the data active = inhibition above about 35%
Mdm2-MdmX conf: Mdm2-MdmX complex disruptors, retested hits, confirmation, luminescence, single concentration | shares compounds with Mdm2 MdmX PPI | Mdm2-MdmX binding, luminescent assay | inhibition, % at 8 µM | actives 55% (n = 10,000) | AID 489028, 2010; in the data active = inhibition above about 40%
FLuc counter: full-length luciferase signal inhibition, confirmation, counter-screen for Mdm2/MdmX interaction inhibitor project, cell-based, single concentration, SaOS-2; shares compounds with Mdm2 MdmX PPI; SaOS-2 full-length luciferase counterscreen, luminescence; actives 77% (n = 6,200); inhibition, % at 8 µM;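 active = mean inhibition at 8 µM reaching about 37%, which flags the compound as non-specific, limit read from the data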;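 also: p53-null SaOS-2 cells with luciferase driven by a doxycycline-inducible promoter; compound on cells about two nights before reading with doxycycline added after day one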
Active calls of the source: *; ? = inconclusive; / = not tested or not shown. An excerpt weighted towards active compounds, which were near 4.7% of everything screened.

SMILES	aSyn 5UTR inh	VIM-2 inhibitor	Mdm2 MdmX PPI	IMP-1 inhibitor	Jurkat NFkB inh	697 NFkB inh	Mdm2-MdmX conf	others
COC(=O)c1cccc2c1-c1ccccc1/C2=N/O	10	0	84*	-5	11	-12	76*	FLuc counter=37*
COc1cccc(NC(=O)Nc2ccc3c(c2)N(C)C(=O)CS3)c1	-48	-2	50*	-4	-4	4	27
CCN(CC)CCNc1nc2c(c(=O)n(C)c(=O)n2C)n1C/C=C(/C)Cl	12	1	-4	-2	-15	-22	/
COc1cccc(NC(=O)CN(C)C(C)C(=O)N2CCCC2)c1 (configuration not stated)	/	/	11	/	-11	8	/
CC(C)N1CCN(c2ccc(S(=O)(=O)N3CCOCC3)cn2)CC1	/	0	26	-1	8	21	/
O=C(C1CCOCC1)N1CCC(CO)(CCc2ccccc2)CC1	9	-2	-3	-2	-4	3	/
CCOc1cc(/C=C/C(=O)Nc2ccc(C(=O)NCCN(CC)CC)cc2)ccc1OCC(C)C	?	-2	94*	0	-22	-35	28
CCCCc1nc2cc(C(=O)N3CCCC3)ccc2o1	-90	-1	-11	-1	-43	-42	/
Cc1ccc(S(=O)(=O)c2cc3c(=O)n4ccccc4nc3n(C)c2=N)cc1C	2	6	86*	-4	16	-4	24
COc1ccc(-n2c(/C=C3\C(=O)N(C)c4ccccc43)nc3ccccc3c2=O)cc1	-107	-4	61*	-4	-13	-1	23
Cc1ccccc1OCC(O)Cn1c(NCc2ccccc2)nc2c1c(=O)[nH]c(=O)n2C (configuration not stated)	19	-5	15	1	-8	4	/
CCN1C(=O)[C@@H]2[C@@H](c3ccc(-c4ccc(Cl)c(Cl)c4)c(OC)c3)N3CCCC[C@@]3(C(=O)OC)[C@@H]2C1=O	19	/	53*	/	16	-4	17
COc1ccc(Cc2nnc(N/N=C/c3ccc(O)cc3O)[nH]c2=O)cc1OC	8	-3	56*	-2	-9	4	44*	FLuc counter=50*
N#CC(c1ccc(Cl)nn1)c1ccc(Cl)cc1Cl (configuration not stated)	-12	-5	56*	1	-7	17	18
Cc1cc(N2CCN(c3cccc(C(F)(F)F)c3)CC2)n2nc(C)nc2n1	-30	-2	12	-3	6	-18	/
COc1cc(NC(=O)Cc2cccc3ccccc23)c(C(=O)O)cc1OC	11	-1	17	-3	-8	13	/
C=CCOc1c(/C=N\NC(N)=O)cccc1OC	7	0	12	-2	11	12	/
COc1ccc(-c2cn[nH]c2-c2ccc(OCc3ccc([N+](=O)[O-])cc3)cc2O)cc1	13	-3	86*	-4	18	-7	77*	FLuc counter=22
O=C(Nc1cccc(-c2nc3ccccc3[nH]2)c1)c1cccc(NC(=O)c2ccco2)c1	-22	-2	100*	0	-28	12	29	FLuc counter=56*
O=C(NC1CCCC1)c1n[nH]c2ccccc12	-86	2	-44	-1	-76	-68	/
CCN(CC)C(=O)[C@H]1CC(CC(=O)NCC23CC4CC(CC(C4)C2)C3)C(=O)N2CCc3c([nH]c4ccccc34)[C@]12C (some centres not stated)	/	/	69*	/	8	15	23
Cc1ccccc1NC(=S)NCc1ccc2c(c1)cc(C)n2C	9	-5	68*	43*	6	6	48*	FLuc counter=62*
COc1cccc(-c2nc(Oc3cc(C)cc(C)c3)c3ccccc3n2)c1O	-3	-2	64*	-5	-6	-21	30
CC(=O)c1ccc(OCCn2c(SCC(=O)O)nc3ccccc32)cc1	8	2	-5	-3	3	20	/
O=C(Nc1ccc(Br)c(C(F)(F)F)c1)c1ccc(C(F)(F)F)cc1	-61	-2	96*	-2	-24	-49	59*	FLuc counter=29
SMILES	aSyn 5UTR inh	VIM-2 inhibitor	Mdm2 MdmX PPI	IMP-1 inhibitor	Jurkat NFkB inh	697 NFkB inh	Mdm2-MdmX conf	others
COc1cc(-c2ccc3sc(-c4ccsc4)c(C#CCO)c3c2)cc(OC)c1OC	/	/	74*	/	-19	-16	39	FLuc counter=69*
N#C/C(=C/c1ccc(N2CCOCC2)c([N+](=O)[O-])c1)C(N)=O	19	1	-11	4	2	2	/
CC(C)(C)NC(=O)C(=O)NN=C1CCCCCCCCCCC1	10	-3	-19	-2	4	4	/
O=C1C=C(c2ccc3c(c2)OCO3)C[C@@H](c2ccc3c(c2)OCO3)C1	/	/	5	/	-1	-12	/
CCOC(=O)C(C)Oc1cccc2c(=O)n(CC(=O)Nc3ccc4c(c3)OCCO4)ccc12 (configuration not stated)	15	-2	48	-5	-12	4	/
COc1ccc(C(CNC(=O)c2cc(S(=O)(=O)N3CCCC3)ccc2Cl)N2CCCC2)cc1 (configuration not stated)	/	/	19	/	0	10	/
CCCn1c(N2CCN(Cc3ccc(Cl)cc3)CC2)nc2ccccc21	31	-2	-15	0	2	2	/
COc1ccc(/C=N/Nc2ncnc3c2[nH]c2ccc(C)cc23)c(OC)c1OC	27	-5	77*	-5	-5	-23	53*	FLuc counter=10
COc1ccc(/C=C/C(=O)c2ccccc2O)cc1	-233	-5	-57	-3	-71	-59	/
CCc1ccc(/C=C/c2c([N+](=O)[O-])c(=O)n(C)c(=O)n2C)cc1	-62	-2	64*	-6	11	14	44*	FLuc counter=40*
CCCCn1c(=O)[nH]c(=O)c2c1nc(-c1ccc(-c3ccccc3)cc1)n2C	-24	-5	62*	-1	4	4	35	FLuc counter=94*
CC(=O)c1nn(-c2cccc(Br)c2)cc1C(=O)c1ccccc1	28	-1	16	0	-11	10	/
COc1ccc(/C=C2/SC(=S)N(CCCC(=O)Nc3ccccc3C(=O)O)C2=O)cc1	53	-1	-7	-2	18	32	/
